For test [1], the system named is T47D. Nature of the test: Cytotoxicity against human T47D cells assessed as growth inhibition at 3 to 30 uM after 48 hrs by SRB assay. It is filed as functional, cell-based. In a few lines: (§1)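 T47D or MDA-MB-231 breast tumor cells (DMEM/F12, 10% FBS, penicillin/streptomycin) plated in 96-well format and exposed to compound for 48 h. Viability read by sulforhodamine B staining and expressed as % inhibition relative to untreated control. One representative experiment in triplicate, mean with SD.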
On the technique in general: The SRB assay estimates cell density from bound dye.

Test [2] relates to T47D. Put plainly: Activation of HIF-1 (unknown origin) transfected in human T47D cells at 3 to 30 uM after 16 hrs by luciferase reporter gene assay. In kind it is cell-based. Summed up: (§2)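 T47D breast tumor cells grown in DMEM/F12 with L-glutamine, 10% FBS and penicillin/streptomycin, transfected with HIF-1 reporter pHRE3-TK-Luc; compound exposure 16 h. Luciferase activity normalized to untreated control as relative luciferase activity; 1,10-phenanthroline used as HIF-1 activator control. Mean + SD, n = 4.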
Background: Reporter assays use an easily measured gene product as a stand-in for the process of interest.

Test [3] relates to MDA-MB-231. Nature of the test: Cytotoxicity against human MDA-MB-231 cells assessed as growth inhibition at 3 to 30 uM after 48 hrs by SRB assay. It is filed as functional, cell-based. Summed up: as §1
Test [4] deals with T47D. Nature of the test: Cytotoxicity against human T47D cells assessed as growth inhibition at 30 uM after 48 hrs by SRB assay relative to control. In kind it is functional. To be noted: read-out: GI. Summed up:
as §1

In test [5] the test system is T47D (Homo sapiens). Put plainly: Activation of HIF-1 in human T47D cells assessed as increase in VEGF production at 10 uM after 16 hrs by ELISA.
The subject of test [6] is T47D. Put plainly: Activation of HIF-1 (unknown origin) transfected in human T47D cells at 10 uM after 16 hrs by luciferase reporter gene assay relative to control. It is filed as cell-based. Summed up: as §2
The test system of test [7] is T47D. Nature of the test: Activation of HIF-1 in human T47D cells assessed as increase in cellular VEGF production at 10 uM after 16 hrs by ELISA. It is filed as cell-based. Summed up:
(§3)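 T47D cells treated at 10 μM for 16 h. VEGF protein measured by ELISA in conditioned medium (secreted) or cell lysate (cellular), normalized to cellular protein by micro BCA assay. Untreated medium control; 1,10-phenanthroline positive control. Mean + SD pooled from two independent experiments (n = 3); p < 0.05 versus untreated control flagged.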
For orientation: An ELISA detects its analyte on a solid surface through an enzyme-linked reagent.

Test [8] deals with T47D. Put plainly: Activation of HIF-1 in human T47D cells assessed as increase in secreted VEGF production at 10 uM after 16 hrs by ELISA. It is filed as cell-based. Summed up: as §3

The values that follow come from ChEMBL document CHEMBL2385008, “Inducers of hypoxic response: marine sesquiterpene quinones activate HIF-1” (2013).

Structures are written as SMILES. Activity calls are given as the source filed them. The calls are words filed in the database; no cut-off is given here.

Turning to `COC1=CC(=O)C2=C(C[C@@H]3[C@@]4(C)CCCC(C)(C)[C@@H]4CC[C@@]3(C)O2)C1=O`, the “growth inhibition (GI)” value in test [1] and in test [3] was “Dose-dependent effect” in each case. In test [2], the outcome was inactive.

Turning to `C=C1CCC[C@H]2[C@](C)(CC3=C(O)C(=O)C=C(OC)C3=O)[C@@H](C)CC[C@]12C` [ILIMAQUINONE], the inhibition of growth at 30 µM in test [4] amounted to 56%. The “growth inhibition (GI)” value in test [1] and in test [3] was “Dose-dependent effect” each time. The outcome in test [5], in test [7] and in test [8] was Active. This compound also came in with an Activity in test [6] of 930%.

With `C=C1CCC[C@@]23OC4=C(C[C@]2(C)[C@H](C)CC[C@@]13C)C(=O)C(OC)=CC4=O`, the “growth inhibition (GI)” value in test [1] and in test [3] was “Dose-dependent effect” throughout. In addition, in test [2], the result was inactive.

As for `c1cnc2c(c1)ccc1cccnc12`, the outcome in test [7] and in test [8] was Active.

In the case of `CC1(C)CCC[C@]2(C)[C@H]3Cc4cc(O)ccc4O[C@@]3(C)CC[C@@H]12`, the “growth inhibition (GI)” value in test [1] and in test [3] was “inactive” each time. The result in test [2] was inactive.

With `COC1=CC(=O)C(O)=C(C[C@]2(C)[C@H](C)CC[C@]34C[C@@]3(C)CCC[C@@H]24)C1=O`, the inhibition of growth at 30 µM in test [4] came to 58%. Further, the “growth inhibition (GI)” value in test [1] and in test [3] was “Dose-dependent effect” in each case. Moreover, the outcome in test [5], in test [7] and in test [8] was Active. Moreover, the Activity in test [6] was found to be 1000%.

With `COC1=CC(=O)C2=C(C[C@]3(O2)[C@@H](C)CC[C@H]2C(C)(C)CCC[C@@]23C)C1=O`, the “growth inhibition (GI)” value in test [1] and in test [3] was “Dose-dependent effect” in each case. For the same compound, in test [2], the result was inactive.

Take `COC(=O)c1cc2c(c(O)c1O)O[C@@]1(C2)[C@@H](C)CC[C@H]2C(C)(C)CCC[C@@]21C`: the “growth inhibition (GI)” value in test [1] and in test [3] was “Dose-dependent effect” each time. Moreover, the result in test [2] was inactive.

Consider `COC1=CC(=O)C2=C(C[C@]3(C)[C@H](C)CC[C@]45C[C@@]4(C)CCC[C@]53O2)C1=O`, for which the “growth inhibition (GI)” value in test [1] and in test [3] was “Dose-dependent effect” in each case. Further, in test [2], the outcome was inactive.

For `C=C1CCC[C@H]2[C@](C)(CC3=C(O)C(=O)C=C(OC)C3=O)[C@H](C)CC[C@@]12C` (relative stereo), in test [4], the inhibition of growth at 30 µM worked out at 60%. The “growth inhibition (GI)” value in test [1] and in test [3] was “Dose-dependent effect” throughout. For the same compound, the result in test [5], in test [7] and in test [8] was Active. Also, the Activity in test [6] came to 830%.
